Screening data deposited in PubChem by several laboratories.
In the library only some 2.2% were active in any assay of this set; here they are far more common.
RanGTP-Imp inh: inhibitors of RanGTP-importin-beta interaction, primary screen, biochemical, FRET, CFP-Ran, YFP-importin-beta, homogeneous | 300,000 tested, 1.1% active | AID 2216 | inhibition, % (concentration not given with the values) | cell-free CFP-Ran/YFP-importin-beta FRET ratio;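 active = more than half of the replicate wells show a fall in the fluorescence ratio signal beyond about 16%, limit read from the data, passing the limit was not always enough; inconclusive = exactly half of the replicate wells pass the set limit; inactive = fewer than half of replicates pass the limit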
14-3-3 Bad PPI: disrupts binding of bovine 14-3-3 zeta to phospho-Bad peptide. TR-FRET 14-3-3zeta/Dy647-pBad peptide displacement, 1 h. 220,000 tested, 0.71% active. P63103. inhibition, % at 21.7 µM;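 active = inhibition above about 70%, limit read from the data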
Runt-SMMHC FRET: inhibitors of human RUNX1 Runt domain binding to CBFb-SMMHC | 220,000 tested, 0.74% active | Cerulean-Runt/Venus-CBFb-SMMHC FRET ratio 530/480, 1 h | Q01196+Q13951 | inhibition, % at 20 µM;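 active = mean inhibition across duplicate retests at 20 µM reaching about 50%, limit read from the data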;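 note: inhibitors lower the FRET ratio by blocking Runt binding to CBFb-SMMHC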
Target sequence (Q01196 whole entry, looked up, the tested form may be a part): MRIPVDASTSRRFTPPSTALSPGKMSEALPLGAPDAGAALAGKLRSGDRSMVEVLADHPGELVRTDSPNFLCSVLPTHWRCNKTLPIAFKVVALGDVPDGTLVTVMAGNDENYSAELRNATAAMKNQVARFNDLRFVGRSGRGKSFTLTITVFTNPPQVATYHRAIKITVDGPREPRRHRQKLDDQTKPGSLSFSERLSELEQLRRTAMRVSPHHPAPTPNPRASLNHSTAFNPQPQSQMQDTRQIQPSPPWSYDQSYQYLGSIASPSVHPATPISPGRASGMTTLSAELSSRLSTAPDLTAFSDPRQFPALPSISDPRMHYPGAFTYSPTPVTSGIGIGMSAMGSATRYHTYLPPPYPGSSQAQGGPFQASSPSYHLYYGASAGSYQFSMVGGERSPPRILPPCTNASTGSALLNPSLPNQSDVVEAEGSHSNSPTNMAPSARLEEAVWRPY
Target sequence (Q13951 whole entry, looked up, the tested form may be a part): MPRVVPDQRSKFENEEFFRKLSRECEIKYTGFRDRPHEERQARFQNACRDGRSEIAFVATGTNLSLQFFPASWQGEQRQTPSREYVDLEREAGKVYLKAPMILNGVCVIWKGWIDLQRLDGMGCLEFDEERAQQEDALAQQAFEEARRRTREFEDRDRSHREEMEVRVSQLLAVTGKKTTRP
Hck-Nef inh: human Hck-Nef kinase inhibition; Recombinant Hck-YEEI plus Nef, Z-Lyte FRET kinase assay; AID 463187; inhibition, % at 20 µM; P08631; 220,000 tested, 0.68% active;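 active = Hck-Nef kinase inhibition above about 50%, limit read from the data; inactive = inhibition below that limit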
Runt-CBFb FRET: blocks binding of human RUNX1 Runt domain to CBFb; Q01196+Q13951; Cerulean-Runt/Venus-CBFb FRET ratio 530/480, 1 h; inhibition, % at 20 µM; 220,000 tested, 0.46% active; AID 1496;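 active = inhibition over about 50% at 20 µM in the single-dose screen, limit read from the data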
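System: Cerulean-labeled Runt domain protein | Quantity: 100 nM of each labeled protein | Schedule: 1 h compound exposure, room temperature | Detection: Fluorescence energy transfer, 422 nm excitation, 530/480 nm emission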
Tb hexokinase: blocks Trypanosoma brucei hexokinase 1 activity; 220,000 tested, 0.11% active; inhibition, % at 10 µM; recombinant TbHK1, G6PDH-coupled NADH A340;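 active = inhibition of 50% or more in the single-dose primary screen; inactive = inhibition below 50%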
A number is an active result; 0 = inactive; ? = inconclusive; - = no result shown; [ ] = another dose, or the depositor's remark.

SMILES	RanGTP-Imp inh	14-3-3 Bad PPI	Runt-SMMHC FRET	Hck-Nef inh	Runt-CBFb FRET	Tb hexokinase
Cc1ccc(S(=O)(=O)NC(CC(=O)N2CCC3(CC2)OCCO3)c2ccco2)cc1 (stereo unspecified)	21	0	0	0	0	0
O=c1[nH]c(=O)n(Cc2ccccc2)c(O)c1/C=C1\C=Nc2ccccc21	0	0	93	0	0	0
CCC(CC)N1CCN(C(=O)Cc2ccccc2)CC1	0	71	0	0	0	0
O=C1NC(=O)N(c2ccccc2)C(=O)/C1=C\c1ccc([N+](=O)[O-])o1	0	0	0	55	0	0
COCCCn1c(N)c(C(=O)Nc2sc3c(c2C(=O)OC)CCCC3)c2nc3ccccc3nc21	0	0	0	0	93	0
CCC(C)NC(=O)c1c(N)n(CCCOC)c2nc3ccccc3nc12 (stereo unspecified)	112	0	0	0	0	0
CCN(CC)C(=O)c1ccc2c(c1)C1C=CCC1C(C(=O)O)N2 (stereo unspecified)	0	-	-	-	-	-
Cc1c(C(=O)C(=O)N2CCC3(CC2)OCCO3)c2ccccc2n1C	0	0	0	0	0	0
Cc1ccc2cc(CNCCc3ccccc3C)c(=O)[nH]c2c1	0	-	-	-	-	-
COP(=S)(OC)c1c(C)nn(CCC#N)c1NC(=O)c1ccc(Cl)cc1	0	-	-	-	-	-
COc1cccc(CN2CCCCC2c2cccnc2)c1 (stereo unspecified)	0	81	0	0	0	0
CCN1C[C@]2(OC(=O)c3ccccc3NC(C)=O)CCC(OC)C34C5C[C@H]6C(OC)[C@]5(O)[C@](O)(C[C@@H]6OC)C(C[C@@H]32)[C@H]14 (stereo partly specified)	0	-	-	-	-	-
COc1ccc(N2C(=O)NC(=O)/C(=C/c3ccc4c(c3)Cc3ccccc3-4)C2=O)cc1	0	0	0	87	-	0
C=CCNC(=O)c1c(N)n(Cc2ccco2)c2nc3ccccc3nc12	77	0	0	0	76	0
O=C1NC(=O)N(c2ccccc2)C(=O)/C1=C\C=C\c1ccccc1	0	0	55	0	0	0
COc1ccc(CN2CCCCC2c2cccnc2)cc1C (stereo unspecified)	0	0	0	0	0	0
O=c1[nH]c(=O)n(CC2CCCO2)c(O)c1/C=C1\C=Nc2ccccc21 (stereo unspecified)	0	0	0	0	0	0
CN1CCN(Cc2cn(C)c3ccccc23)CC1CCO (stereo unspecified)	0	-	-	-	-	-
Oc1ccccc1C1NCc2ccccc2-n2cccc21 (stereo unspecified)	0	-	-	-	-	-
CCOc1ccc(N2C(=O)NC(=O)/C(=C/c3cnc(SC)nc3)C2=O)cc1	0	0	0	0	0	0
CN(C)C(=O)Oc1ccc2nnc3ccnn3c2c1	72	-	-	-	-	-
COCCCNC(=O)c1c(NC(=O)c2ccccc2Cl)n(Cc2ccccc2)c2nc3ccccc3nc12	71	0	63	0	0	0
Nc1c(C(=O)OCc2ccccc2)c2nc3ccccc3nc2n1Cc1cccs1	0	0	0	0	0	0
CN(C)CCCNCC(=O)Nc1ccc(Cl)cc1C(=O)c1ccccc1	0	0	0	0	0	0
Cc1ccc(N2C(=O)NC(=O)/C(=C/C=C/c3ccco3)C2=O)cc1	0	0	0	0	0	0
SMILES	RanGTP-Imp inh	14-3-3 Bad PPI	Runt-SMMHC FRET	Hck-Nef inh	Runt-CBFb FRET	Tb hexokinase
COc1ccc2c3c([nH]c2c1)C(C)NCC3 (stereo unspecified)	?	0	85	0	0	0
CC(=O)Nc1ccc(S(=O)(=O)NC(CC(=O)N2CCC3(CC2)OCCO3)C(C)C)cc1 (stereo unspecified)	0	0	0	0	0	0
CCCN(CC#CCOc1ccc(OC)cc1)CCC	0	94	0	0	-	0
Cc1cc2c(C(C)C)c(O)c(O)c(C=O)c2c(O)c1-c1c(C)cc2c(C(C)C)c(O)c(O)c(C=O)c2c1O	-	82[fluorescence artefact?]	0	102	0	0
Cc1ccc2c(c1)c(=O)c1c3n2CCN(CC2CO2)C3CC1 (stereo unspecified)	29	0	0	0	0	0
CC(=O)O[C@H]1CCC2C3CCC4=CC(=O)CCC4=C3C=C[C@@]21C (stereo partly specified)	32	-	-	-	-	-
Cc1ccccc1CN1CCN(C(=O)Cc2ccccc2)CC1	0	0	0	0	0	0
CCN1CCN(Cc2ccc(C)cc2C)CC1	0	77	0	0	0	0
CCC(C)NC(=O)c1c(N)n(Cc2ccc3c(c2)OCO3)c2nc3ccccc3nc12 (stereo unspecified)	60	-	0	0	0	0
CN(C)C(=O)Oc1ccc(OC(=O)N(C)C)cc1	?	0	0	0	0	0
O=c1oc2ccccc2c(O)c1[C@H]1c2ccc(O)cc2Oc2c1c(=O)oc1ccccc21	0	0	0	0	0	0
Cc1ccc(Sc2ccc(C=C3C(=O)N(C)C(=O)N(C)C3=O)o2)cc1	?	0	0	70	0	0
CN1C(=O)NC(=O)/C(=C/c2ccc([N+](=O)[O-])o2)C1=O	0	0	0	0	0	0
CCC(C)NC(=O)c1c(N)n(CC2CCCO2)c2nc3ccccc3nc12 (stereo unspecified)	0	0	100	0	0	0
CCOC(=O)c1c(C)n(Cc2ccc3c(c2)OCO3)c2ccc(O)cc12	0	0	0	0	0	0
COc1cccc(OCc2cc(C(=O)N3C[C@H]4C[C@@H](C3)c3cccc(=O)n3C4)no2)c1	0	-	-	-	-	-
CCN1CCN(Cc2nnnn2C(C)(C)C)CC1	0	75	0	0	0	0
CC(Cc1ccccc1)NC(=O)c1ccc(N)cc1 (stereo unspecified)	0	-	-	-	-	-
CCN(CC)CCNCC(=O)Nc1ccc(Cl)cc1C(=O)c1ccccc1	0	86	0	0	0	0
COc1ccc(-c2nc3ccc(C(=O)N4CCC5(CC4)OCCO5)cc3nc2-c2ccc(OC)cc2)cc1	0	-	-	-	-	-
C=C(C)[C@@]12OC3(c4ccccc4)O[C@@H]1C1[C@@H]4O[C@]4(CO)[C@@H](O)[C@]4(O)C(=O)C(C)=C[C@H]4[C@@]1(O3)[C@H](C)[C@H]2OC(=O)/C=C/C=C/c1ccccc1 (stereo partly specified)	0	-	-	-	-	-
CCCCOCCCn1c(N)c(C(=O)OC(C)COC)c2nc3ccccc3nc21 (stereo unspecified)	0	0	128	0	0	0
Fc1ccccc1N1CCN(Cc2ccc3c(c2)OCO3)CC1	-	77	0	0	0	0
CC/C(=N\NC(=O)c1ccccc1)c1c(O)n(Cc2ccccc2)c(=O)[nH]c1=O	0	0	0	0	0	0
O=C(Cn1ncn2c(cc3cc(F)ccc32)c1=O)N1CCC2(CC1)OCCO2	0	-	-	-	-	-
